From ChEMBL document CHEMBL6134796, “Development and Evaluation of Indole-Based Phospholipase D Inhibitors for Lung Cancer Immunotherapy” (J Med Chem, 2025)
Active and inactive are the calls of the source. No cut-off for these calls is given here.

What was measured:
[1] = Cytotoxicity against human HCC15 cells assessed as inhibition of cell growth incubated for 48 hrs by WST-1 assay; format: functional, cell-based; conditions: HCC15, 48 h
In short: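 WST-1 viability assay. Cells seeded at 5 × 10^3 per well and incubated 24 h at 37 °C, then exposed to drug for 48 h. Absorbance read at 450 nm, in triplicate. IC50 taken as the concentration giving 50% growth inhibition versus control.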

[2] = Inhibition of PLD in human A549 cells measured after 1 hr by amplex red phospholipase D assay; format: cell-based
Mus musculus [3] = experiment: In vivo inhibition of KRAS activation in male C57BL/6 mouse allografted with mouse Lewis lung carcinoma cell line assessed as decrease in IKBalpha phosphorylation at 10 mg/kg, po; format: functional, organism-based
[4] = target: T1, Phospholipase D1 (Mus musculus) (UniProt Q9Z280); experiment: In vivo inhibition of PLD1 in male C57BL/6 mouse allografted with mouse Lewis lung carcinoma cell line assessed as increase in CD80+ pro-inflammatory M1 macrophage population at 10 mg/kg, po by immunofluorescence analysis; format: functional, organism-based
T1 sequence (whole entry): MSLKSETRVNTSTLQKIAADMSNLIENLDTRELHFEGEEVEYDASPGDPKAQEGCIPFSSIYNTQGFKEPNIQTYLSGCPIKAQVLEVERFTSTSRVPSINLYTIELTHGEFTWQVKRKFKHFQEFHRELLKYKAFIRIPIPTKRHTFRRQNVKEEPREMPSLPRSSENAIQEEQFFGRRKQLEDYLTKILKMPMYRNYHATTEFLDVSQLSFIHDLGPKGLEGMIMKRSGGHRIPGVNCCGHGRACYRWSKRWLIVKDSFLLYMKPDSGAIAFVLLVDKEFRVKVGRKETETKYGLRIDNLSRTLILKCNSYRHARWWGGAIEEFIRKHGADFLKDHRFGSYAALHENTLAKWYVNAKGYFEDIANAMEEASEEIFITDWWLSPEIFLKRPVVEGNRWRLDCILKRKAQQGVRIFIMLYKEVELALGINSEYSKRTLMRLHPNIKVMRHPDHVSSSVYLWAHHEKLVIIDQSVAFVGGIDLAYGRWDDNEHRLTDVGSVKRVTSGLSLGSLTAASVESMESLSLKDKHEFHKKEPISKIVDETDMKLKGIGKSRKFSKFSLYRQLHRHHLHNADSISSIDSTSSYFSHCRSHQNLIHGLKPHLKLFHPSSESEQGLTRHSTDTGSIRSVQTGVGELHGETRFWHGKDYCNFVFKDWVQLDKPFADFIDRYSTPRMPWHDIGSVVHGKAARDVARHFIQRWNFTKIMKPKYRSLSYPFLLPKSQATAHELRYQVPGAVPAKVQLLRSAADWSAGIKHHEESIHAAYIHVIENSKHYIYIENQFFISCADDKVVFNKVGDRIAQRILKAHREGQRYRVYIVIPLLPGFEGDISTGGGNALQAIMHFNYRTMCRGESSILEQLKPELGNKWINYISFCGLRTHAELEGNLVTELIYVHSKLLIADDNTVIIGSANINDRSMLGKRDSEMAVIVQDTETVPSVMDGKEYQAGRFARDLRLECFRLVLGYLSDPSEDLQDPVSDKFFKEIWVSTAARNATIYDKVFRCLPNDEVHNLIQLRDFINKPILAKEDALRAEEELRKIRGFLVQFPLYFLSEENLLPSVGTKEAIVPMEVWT
In short: (§1)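 Same LLC syngeneic C57BL/6 model, 10 mg/kg PO every other day for 3 weeks. Tumor tissues were stained by immunofluorescence for CD80+ and CD163+ cells, CD8+ T cells, and CD4+/IL-17+ and Treg populations. Nuclei were counterstained with 1 μM Hoechst 33342 and imaged by confocal microscopy.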

A549 [5] = experiment: Inhibition of PLD1 F614A mutant (unknown origin) overexpressed in human A549 cells; format: cell-based
In short: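 A549 cells transfected with wild-type PLD1, PLD1 mutants (L425A, F614A, F789A) or PLD2, then compound-treated. PLD activity measured as [3H]phosphatidylbutanol formed in the presence of 1-butanol after [3H]myristic acid labeling, expressed as % of total lipid cpm. At least three independent experiments.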

[6] = tested on: Lewis lung carcinoma cell line; experiment: Antitumor activity against mouse Lewis lung carcinoma cell line allografted in male C57BL/6 mouse model assessed as recovery of spleen weight at 10 mg/kg, po measured every other day for 3 weeks; format: functional, organism-based
In short: (§2)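 Syngeneic model: 6-week-old male C57BL/6 mice given 3 × 10^5 LLC cells in 50 μL PBS subcutaneously in the flank. At day 7, mice were randomized to vehicle PO daily or 10 mg/kg PO every other day for 3 weeks. Caliper volume was taken every 2 days as ([…])/2, with tumor weight at end. Spleen size and weight were recorded. Ki67 and cleaved caspase-3 were scored by IHC (DAB, hematoxylin).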

A549 [7] = experiment: Enhancement of macrophage induced phagocytosis in CFSE labelled human A549 cells assessed as increase on CD11b+CFSE macrophage […] at 5 to 20 uM incubated for 48 hrs by flow cytometric analysis; format: functional, cell-based; conditions: dose 5-20 µM
In short: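 A549 cells treated 48 h in RPMI/10% FBS, then labeled with 1 μM CFSE. Co-cultured 1:1 (5 × 10^5 each) with PMA-differentiated THP-1 macrophages in serum-free RPMI for 2 h. After Fc block, stained with PerCP-Cy5.5 anti-CD11b for 20 min at 4 °C. CD11b+CFSE+ fraction measured by flow cytometry.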

A549 [8] = experiment: Induction of apoptosis in human A549 cells measured up to 48 hrs in presence of gemcitabine by Annexin V-FITC and PI staining based flow cytometry analysis; format: functional, cell-based
In short: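 A549 cells given compound, gemcitabine, or both. Apoptosis assessed by PI staining, annexin V flow cytometry, cleaved PARP immunoblot, and caspase-3 activity. For caspase-3: drugs at 10 μM for 48 h, then 1 μM NucView 488 substrate for 30 min, with 1 μM Hoechst 33342, read by plate fluorescence.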

[9] = target: T1, Phospholipase D1 (Mus musculus); experiment: In vivo inhibition of PLD1 in male C57BL/6 mouse allografted with mouse Lewis lung carcinoma cell line assessed as reduction in CD47 expression at 10 mg/kg, po by immunofluorescence analysis; format: functional, organism-based
[10] = tested on: Lewis lung carcinoma cell line; experiment: Antitumor activity against mouse Lewis lung carcinoma cell line allografted in male C57BL/6 mouse model assessed as reduction in tumor formation at 10 mg/kg, po measured every other day for 3 weeks; format: functional, organism-based; in short: as §2
Mus musculus [11] = experiment: In vivo inhibition of KRAS activation in male C57BL/6 mouse allografted with mouse Lewis lung carcinoma cell line assessed as decrease in ERK phosphorylation at 10 mg/kg, po; format: functional, organism-based
[12] = target: T1, Phospholipase D1 (Mus musculus); experiment: In vivo inhibition of PLD1 in male C57BL/6 mouse allografted with mouse Lewis lung carcinoma cell line assessed as increase in IL-17+ th17 cell population at 10 mg/kg, po by immunofluorescence analysis; format: functional, organism-based; in short: as §1
[13] = target: T1, Phospholipase D1 (Mus musculus); experiment: In vivo inhibition of PLD1 in male C57BL/6 mouse allografted with mouse Lewis lung carcinoma cell line assessed as reduction in PD-L1 expression at 10 mg/kg, po by immunofluorescence analysis; format: functional, organism-based
[14] = target: T1, Phospholipase D1 (Mus musculus); experiment: In vivo inhibition of PLD1 in male C57BL/6 mouse allografted with mouse Lewis lung carcinoma cell line assessed as increase in CD8+T cell population at 10 mg/kg, po by immunofluorescence analysis; format: functional, organism-based; in short: as §1

For `O=C(CCc1c[nH]c2ccccc12)Nc1cc(C(F)(F)F)cc(C(F)(F)F)c1`, the IC50 [1] was 21.4 µM, the IC50 [2] was 1.97 µM and the inhibition (Mus musculus [3]) was “Active”. The inhibition [4] was “Active”, the inhibition (A549 [5]) was “inactive” and the Activity [6] was “Active”. For the same compound, the Activity (A549 [7]) was “Active”, the Activity (A549 [8]) was “Active” and the inhibition [9] was “Active”. For the same compound, the Activity [10] was “Active”, the inhibition (Mus musculus [11]) was “Active” and the inhibition [12] was “Active”. The inhibition [13] was “Active” and the inhibition [14] was “Active”.
